Hits are enriched below; roughly 1.6% of the tested compounds scored in any of these assays.
core dimer inh – inhibitors of HCV core protein dimerization, primary screen, biochemical, TR-FRET, high-throughput; TR-FRET GST/Flag-core106 dimerization, 1536-well; inhibition, % at 5 µM; actives 0.33% (n = 300,000);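 active = inhibition above the mean of all tested compounds plus 3 SD, set per screening campaign, cut at about 45% in these data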
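Test system: GST/Flag-tagged HCV core106 proteins; Medium: KF-containing HEPES buffer, pH 7.45, DTT, CHAPS, BSA; Times: compound-protein-antibody incubation 4 h at 22.5 °C; Detection: TR-FRET 671 and 617 nm emission; Benchmarks: wells lacking GST-core106 and wells with excess unlabelled core106.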
IMP-1 inh-1 – IMP-1 metallo-beta-lactamase inhibitors, primary screen, biochemical, epi-absorbance readout, Pseudomonas aeruginosa enzyme | metallo-beta-lactamase IMP-1 (Pseudomonas aeruginosa) | actives 0.45% (n = 290,000) | AID 1556, 2009 | purified IMP-1, nitrocefin hydrolysis, epi-absorbance fluorescence | inhibition, % at 5.6 µM;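 active = inhibition above the mean plus 3 SD of all compounds in the same screening run, cut at about 4.5% in these data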
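system = purified recombinant IMP-1 beta-lactamase | amount = 0.2 nM IMP-1, as dispensed | medium = HEPES buffer pH 7.1 with ZnSO4 and Brij 35 | times = 25 °C, 15 min preincubation, 25 min reaction | detection = plate fluorescence quenching by hydrolysis product, ex 480/em 530 nm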
DNA FID counter – compounds displacing fluorescent DNA intercalator, primary screen, artefact control for HCV NS3 helicase inhibitor project, biochemical, FID fluorescence; DNA fluorescent intercalator displacement; inhibition, % at 7.9 µM; actives 0.17% (n = 290,000); AID 1845, 2009; in the data active = inhibition above about 37%;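 also: higher means more ethidium bromide displaced from hairpin DNA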
VIM-2 inh – VIM-2 metallo-beta-lactamase inhibitors, primary screen, biochemical, epi-absorbance readout, Pseudomonas aeruginosa enzyme; inhibition, % at 5.6 µM; actives 0.89% (n = 290,000); AID 1527, 2009; purified VIM-2, nitrocefin hydrolysis, epi-absorbance fluorescence;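 active = inhibition above the mean of all tested compounds plus 3 SD, cutoff set per screening run, cut at about 7.5% in these data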;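 also: red hydrolysis product quenches plate fluorescence so inhibitors raise well fluorescence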
IMP-1 inh-2 – IMP-1 metallo-beta-lactamase inhibitors, confirmation, selectivity assay for selective VIM-2 inhibitor project, biochemical, epi-absorbance readout, triplicate. purified IMP-1, nitrocefin hydrolysis, epi-absorbance fluorescence. 1,300 tested, under 10 active. shares compounds with VIM-2 inh. inhibition, % at 5.6 µM; call rule not given here
VIM-2 FRET ctr – VIM-2 inhibitors in FRET format, confirmation, artefact control for selective VIM-2 inhibitor project, biochemical, epi-absorbance artifact exclusion; inhibition, % at 5.6 µM; shares compounds with VIM-2 inh; actives 23% (n = 1,300); AID 1857, 2009; purified VIM-2, CCF2 FRET substrate hydrolysis;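 active = inhibition above the mean of all tested compounds plus 3 SD, cut at about 19% in these data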
TEM-1 counter – TEM-1 serine beta-lactamase inhibitors, counter-screen for VIM-2 inhibitor project, biochemical, epi-absorbance, HTS | shares compounds with VIM-2 inh | Purified TEM-1, nitrocefin hydrolysis, epi-absorbance fluorescence | inhibition, % at 5.6 µM | actives 3% (n = 1,300) | AID 1866, 2009;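 active = inhibition above that campaign's mean inhibition plus 3 SD, cut at about 0.46% in these data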
Target sequence (P62593 whole entry, looked up): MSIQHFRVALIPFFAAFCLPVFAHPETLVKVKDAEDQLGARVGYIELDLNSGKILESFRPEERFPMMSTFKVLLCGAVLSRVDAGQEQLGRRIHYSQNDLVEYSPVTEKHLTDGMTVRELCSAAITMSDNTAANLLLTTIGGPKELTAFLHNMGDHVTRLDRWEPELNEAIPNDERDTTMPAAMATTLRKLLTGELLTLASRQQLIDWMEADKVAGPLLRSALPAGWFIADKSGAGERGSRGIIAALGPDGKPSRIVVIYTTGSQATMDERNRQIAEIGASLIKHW
VIM-2 inh conf – VIM-2 metallo-beta-lactamase inhibitors, confirmation, biochemical, epi-absorbance, hits shared with IMP-1 screen | shares compounds with VIM-2 inh | actives 96% (n = 1,300) | purified VIM-2, nitrocefin hydrolysis | inhibition, % at 5.6 µM | AID 2187, 2009;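 active = inhibition of the VIM-2 beta-lactamase enzyme above about 11% from the earlier first-round screen, limit read from the data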
Numbers stand for hits; n = inactive; x = no result given.

SMILES	core dimer inh	IMP-1 inh-1	DNA FID counter	VIM-2 inh	IMP-1 inh-2	VIM-2 FRET ctr	TEM-1 counter	VIM-2 inh conf
CCN1CCCC1CNC(=O)c1ccc2c(c1)NC(=O)/C(=C\c1ccc(OC)c(OC)c1)S2 (configuration not stated)	n	n	n	21	n	n	n	24
CCCCn1c(-c2ccoc2C)n[nH]c1=S	n	n	n	16.2	n	45.4	n	30.2
Cc1ccccc1CSCC(=O)Nc1ccccc1Br	n	n	n	n	x	x	x	x
CCN(CC)CCCNC(=O)c1cc2c(Cl)nc3ccccc3c2s1	n	n	n	22.1	n	n	n	32.4
Cc1cccc(NC(=O)COc2ccc(-c3nn(C)c(=O)c4ccccc34)cc2)c1	n	n	n	15.8	n	n	n	18.2
Cc1cc([N+](=O)[O-])c(C)cc1-c1ccc(/C=N/n2cnnc2)o1	x	n	n	44.5	n	n	n	49.6
CCN1CCN(C(=O)CCc2nc3ccccc3c(=O)[nH]2)CC1	n	n	n	21	n	n	n	43
COc1ccccc1C(=O)Nc1nnc(SCC(=O)NC2CCCC2)s1	n	n	n	12.4	n	30.6	n	24.2
CCN(CC)C(=O)CSc1nc2ccc(NC(=O)CSc3nccn3C)cc2s1	n	n	n	20.9	n	51.7	n	36.2
O=C(O)CC/C(=C\c1ccc(N2CCOCC2)c([N+](=O)[O-])c1)c1nc2ccccc2s1	x	n	n	n	x	x	x	x
O=C(NCc1ccc2[nH]c3c(c2c1)CCCC3)c1ccc(S(=O)(=O)N2CCOCC2)cc1	n	n	n	14	n	28	n	23
O=C(O)C1CCCCC1C(=O)NCCCN1CCOCC1 (configuration not stated)	n	n	n	n	x	x	x	x
COc1ccc(C(=O)Nc2ccc(N3CCN(C)CC3)cc2)cc1	n	n	n	15.5	n	n	n	25.7
Cc1cc(NCc2ccccc2)n2ncc(-c3ccccc3)c2n1	n	n	n	n	x	x	x	x
CC(C)Cn1c(-c2ccccc2F)n[nH]c1=S	n	n	n	19.2	n	30.3	n	20.9
Cc1ccc(-c2c(C(=O)O)c(C(=O)O)c3n2CSC3)cc1	n	n	n	33.9	n	52.1	n	36.8
Cc1c(OCC(=O)NCCCn2ccnc2)ccc2c3c(c(=O)oc12)CCCC3	n	n	n	53.8	n	n	n	64.3
CCc1nc(NCCN2CCOCC2)c2oc3ccccc3c2n1	n	n	n	n	x	x	x	x
CCCc1cc(=O)oc2cc(OCC(=O)NCCCn3ccnc3)c(Cl)cc12	n	n	n	18.7	n	n	n	30.3
Cc1cccc(NC(=O)COc2ccccc2)c1	n	n	n	n	x	x	x	x
Cc1ccc2nc(N3CCN(C(=O)c4ccco4)CC3)c3nncn3c2c1	n	n	n	n	x	x	x	x
Cc1cc(NCCCn2ccnc2)n2nc(C)c(-c3ccccc3)c2n1	n	n	n	68	n	n	n	79
CC(O)CNc1ccc(-c2nn(C)c(=O)c3ccccc23)cc1[N+](=O)[O-] (configuration not stated)	n	n	n	19	n	n	n	39
O=C(O)C/C(=C\c1ccc(N2CCOCC2)c([N+](=O)[O-])c1)c1nc2ccccc2s1	n	n	n	n	x	x	x	x
COc1ccc(O)c(/C=N/NC(=S)Nc2cccnc2)c1	n	n	n	n	x	x	x	x
SMILES	core dimer inh	IMP-1 inh-1	DNA FID counter	VIM-2 inh	IMP-1 inh-2	VIM-2 FRET ctr	TEM-1 counter	VIM-2 inh conf
O=C(COC(=O)c1ccc(F)cc1)NCCc1ccc(F)cc1	n	n	n	n	x	x	x	x
COC(=O)c1nc2cc(C)ccn2c1F	n	n	n	n	x	x	x	x
CN1CCN(C(=O)/C(=C/c2cccs2)NC(=O)c2cccs2)CC1	n	n	n	17	n	n	n	n
Oc1ccc(-c2n[nH]c(=S)n2-c2ccc3c(c2)OCCO3)cc1	n	n	n	14	n	33	n	20
Cc1ccc(-c2nn(C)c(=O)c3ccccc23)cc1S(=O)(=O)NCCN1CCOCC1	n	n	n	14	n	n	n	28
O=P(O)(O)c1ccccc1OCCCCCOc1ccccc1P(=O)(O)O	n	n	n	62	n	76	n	66
COc1cccc(NC(=O)Nc2nnc(Cc3ccc(OC)c(OC)c3)s2)c1	n	n	n	n	x	x	x	x
Cn1nc(-c2ccc(OCC(N)=O)cc2)c2ccccc2c1=O	n	n	n	12.9	n	n	n	30.4
COc1ccc(C(=O)OC(COc2ccccc2)Cn2ccnc2)cc1 (configuration not stated)	n	n	n	n	x	x	x	x
S=c1[nH]nc(-c2ccccc2)n1Cc1ccccc1	n	n	n	13	n	34	n	22
COc1ccc(-c2cc3c(=O)n(CC(=O)NCCCN4CCC(N5CCCCC5)CC4)nc(C)n3n2)cc1	n	n	42	24	n	n	n	32
Cc1cc(C(=O)N2CCOCC2)ccc1[N+](=O)[O-]	n	n	n	n	x	x	x	x
CC(C)CC(NC(=O)C(NC(=O)C1CCC(=O)N1C(=O)OCc1ccccc1)C(C)C)C(=O)N1CCCC1C(N)=O (configuration not stated)	n	n	n	n	x	x	x	x
COC(=O)Nc1ccc(S(=O)(=O)N2CCC(C(=O)N(C)C3CCCCC3)CC2)cc1	n	n	n	n	x	x	x	x
Cc1c(OCC(=O)OC(C)C)ccc2c3c(c(=O)oc12)CCC3	n	n	n	n	x	x	x	x
Cc1cc(OCC(O)CN2CCN(C)CC2)ccc1C(C)C (configuration not stated)	n	n	n	n	x	x	x	x
COc1ccccc1NCCC(=O)OCC(=O)NC1CCCCC1	n	n	n	n	x	x	x	x
c1csc(Cc2nn3c(-c4n[nH]c5c4CCC5)nnc3s2)c1	n	n	n	13	n	n	n	22
Nc1nccc(-c2ccc(-n3cnc4ccccc43)cc2)n1	n	n	n	18	n	n	n	39
N#Cc1c(Cl)cccc1-n1ccnc1	n	n	n	n	x	x	x	x
COc1cc(OC)c(NC(=O)c2ccc(F)cc2)cc1Cl	n	n	n	n	x	x	x	x
Cc1c(CC(=O)O)c(=O)oc2cc3occ(-c4ccccc4)c3cc12	n	n	n	n	x	x	x	x
c1ccc2c(c1)ncn2-c1ccc(-c2ccnc3ncnn23)cc1	n	n	n	30	n	n	n	65
CCN1CCN(CC(O)COc2ccc3c(C)cc(=O)oc3c2)CC1 (configuration not stated)	n	n	n	15	n	n	n	23
Cc1cc(OC(C)C(=O)NCCCn2ccnc2)c2c(C)c(C)c(=O)oc2c1 (configuration not stated)	n	n	n	64	n	n	n	74

Source: PubChem
